In the library only some 4.9% were active in any assay of this set; here they are far more common.
NF-kB neuron act: activators of NF-kB expression in neurons, primary screen, cell-based, HTS; AID 1239, 2008; 190,000 compounds, 1.6% hits; fold change at 12.5 µM; human neuronal cells, NF-kB reporter expression; stronger effect = higher value; in the data active = fold change above about 3.3
STAT3 activator: IL-6 driven STAT3 reporter potentiators, primary screen, U3A cells, luciferase, luminescence, MLSCN library; IL-6 STAT3-luciferase reporter; 100% = signal with IL-6 EC80 alone; activation (% of control), % at 5.6 µM; 190,000 compounds, 0.91% hits;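 active = activation above the screen-wide mean of compound activation plus 3 SD, cut at about 130% in these data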;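 note: 0% = background luminescence of wells with medium and substrate only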
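Detection: reporter luminescence signal / Assay system: STAT1-lacking human U3A cells, STAT3 luciferase reporter / Incubation: compound pre-incubation 1 h before IL-6, then 6 h stimulation at 37 °C / Control set: IL-6-only high control / Read-out: % activation relative to IL-6 control / Probe or stimulus: Interleukin-6, 33 ng/mL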
STAT3 blocker: IL-6 driven STAT3 reporter inhibitors, primary screen, U3A cells, luciferase, luminescence, MLSCN library; IL-6 STAT3-luciferase reporter; host cell line lacks STAT1; inhibition, % at 5.5 µM; 190,000 compounds, 0.89% hits;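 active = inhibition above the mean inhibition across all screened compounds plus 3 SD, cut at about 44% in these data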;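 note: 0% = DMSO only wells and 100% = 100 µM nifuroxazide control wells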
APP 5'UTR act: activators of APP 5'UTR luciferase reporter, primary screen, SH-SY5Y cells | SH-SY5Y APP 5'UTR luciferase reporter, luminescence; zero percent = DMSO vehicle wells | activation, % at 2 µM | 190,000 compounds, 1% hits;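 active = activation above a set limit, based on mean plus 3 SD of controls, cut at about 140% in these data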
STAT1 inh: STAT1 signaling inhibitors, primary screen, cell-based, HTS, luciferase reporter | NIH 3T3 STAT1-luciferase reporter, IFN-gamma, luminescence | inhibition, % at 5.5 µM | 200,000 compounds, 0.35% hits;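 active = inhibition above a set limit, the mean inhibition across all tested compounds plus 3 SD, cut at about 34% in these data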;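 note: 0% = IFN-gamma with DMSO and 100% = IFN-gamma with 300 µM nifuroxazide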
STAT1 act: STAT1 signaling activators, primary screen, cell-based, HTS, luciferase reporter; NIH 3T3 STAT1-luciferase reporter, IFN-gamma, luminescence; 100% = IFN-gamma alone, no compound; activation (% of control), % at 5.5 µM; 200,000 compounds, 2.6% hits;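 active = activation above the screen-wide mean activation plus 3 SD, cut at about 130% in these data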;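 note: raw ratio to IFN-gamma control signal so 100% means no change and 0% no light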
* hit, by the source's call; . = no result given.

SMILES	NF-kB neuron act	STAT3 activator	STAT3 blocker	APP 5'UTR act	STAT1 inh	STAT1 act
O=C1/C(=C\c2ccccc2)CCc2c1[nH]c1ccccc21	4.7*	104	5	162*	-46	141*
COc1ccc2nc(NC(=O)CSc3nnnn3C3CCCCC3)sc2c1	0.92	100	6	-4	7	94
Cn1ncc(Cl)c1C(=O)Nc1nc2ccc(Cl)cc2s1	2.4	121	-19	99	-56	150*
C/C(=N\NC(=O)c1nc2ccccn2c1C)c1ccco1	0.97	102	2	-3	-39	136*
Cc1oc(-c2nc3ccccc3n2C)cc1C(=O)c1ccccc1	2.6	42	73*	190*	39*	64
C=CCNC(=S)NNC(=O)COc1ccc(Br)cc1	1.2	97	4	-1	-14	113
Cc1cc(Nc2ncc(Cl)cc2Cl)n(-c2ccccc2C)n1	1	111	-11	-4	5	95
Cc1csc(SCC(=O)NC(=O)C2CCCCC2)n1	1.3	107	-6	139*	-7	106
Cc1cc(Cl)n2c(nc3cc(F)c(F)cc32)c1C#N	0.11	123	-17	-88	-36	131*
Cc1cc(C)n(C(=O)c2sc3cc(F)ccc3c2Cl)n1	1.2	100	4	-5	0	100
O=C(C1CC(c2ccc(F)cc2)=NO1)N1CCCCC1 (stereo not given)	2.1	96	10	66	-35	132*
Cc1cc(NC(=O)c2ccccc2)sc1C	5.3*	92	17	154*	-34	131*
Cc1nn(-c2ccccc2)c(N)c1C(O)(CSc1nccn1C)C(F)(F)F (stereo not given)	0.99	110	-14	.	-5	105
Cc1cccc(N2CCN(C(=O)CCCOc3ccccc3)CC2)c1C	2	115	-12	101	-35	132*
N#C/C(=C\c1ccc(N2CCCCC2)o1)C(N)=O	1.3	92	12	30	-19	117
N/C(=N\OC(=O)c1cccs1)c1cccc(Br)c1	1.2	94	9	60	-43	136*
CCOC(=O)c1c(-c2ccc(C)o2)csc1NC(=S)NC(=O)N(C)C	0.74	93	13	4	7	94
CCC(=O)Nc1cccc(NC(=S)NC(=O)c2ccc(Cl)cc2Cl)c1	1.3	103	-5	19	-25	122
COC(=O)c1[nH]c(=O)c2ccccc2c1O	1.1	98	4	4	-2	103
COc1cccc2sc(Nc3nc4ccc(NC(C)=O)cc4s3)nc12	1.1	104	-5	-14	-35	132*
[O-]/C(=C(\C(=S)Nc1cccc2ccccc12)[n+]1ccccc1)c1ccc2c(c1)OCCO2	0.57	134*	-31	0	4	96
Fc1ccc2nc(Nc3ccccc3)sc2c1	3.7*	97	11	66	-43	140*
C=CC(C)(C)c1cc2cc3ccoc3cc2oc1=O	1.2	86	14	11	-9	108
CCOc1cc(/C=N/NC(=O)CNc2cccc(C)c2)ccc1OC(=O)c1ccccc1	0.87	115	-12	8	-12	111
OC(COc1ccccc1)CSc1ncn[nH]1 (stereo not given)	1	105	-2	19	-8	107
CN(C)S(=O)(=O)N1CCc2ccccc2C1	0.86	97	6	6	-7	106
CN(c1nc(-c2ccc(Br)cc2)cs1)C1CCS(=O)(=O)C1 (stereo not given)	1.9	94	14	14	-32	130*
Oc1ccc(CN2CCCCC2)c2cccnc12	11*	100	4	-88	-1	99
Cn1nccc1C(=O)Nc1sc2c(c1C(N)=O)CCCC2	1.5	90	19	33	-50	146*
